In ChEMBL document CHEMBL3393025, “Discovery of dual leucine zipper kinase (DLK, MAP3K12) inhibitors with activity in neurodegeneration models” (J Med Chem, 2015):
Active and inactive are the calls of the source. The calls are words filed in the database; no cut-off is given here.

Experiments:
[1] = molecular target: T1, Dual specificity mitogen-activated protein kinase kinase 4 (Homo sapiens, UniProt P45985); experiment: Inhibition of MKK4 (unknown origin)
T1 sequence (P45985 whole entry): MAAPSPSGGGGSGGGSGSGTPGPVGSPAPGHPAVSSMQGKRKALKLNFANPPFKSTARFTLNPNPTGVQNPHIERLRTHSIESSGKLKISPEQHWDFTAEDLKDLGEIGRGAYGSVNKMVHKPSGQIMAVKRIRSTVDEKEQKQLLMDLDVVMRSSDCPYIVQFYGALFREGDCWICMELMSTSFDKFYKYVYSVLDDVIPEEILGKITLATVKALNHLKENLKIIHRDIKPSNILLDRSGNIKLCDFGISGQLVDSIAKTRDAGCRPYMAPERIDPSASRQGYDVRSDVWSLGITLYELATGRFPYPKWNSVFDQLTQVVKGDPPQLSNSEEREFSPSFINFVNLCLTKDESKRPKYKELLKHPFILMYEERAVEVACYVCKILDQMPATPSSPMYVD

[2] = molecular target: Mitogen-activated protein kinase 10 (Homo sapiens, UniProt P53779); experiment: Inhibition of JNK3 (unknown origin)
[3] = molecular target: Mitogen-activated protein kinase kinase kinase 11 (Homo sapiens, UniProt Q16584); experiment: Inhibition of MLK3 (unknown origin)
[4] = molecular target: T2, Ephrin type-A receptor 1 (Homo sapiens) (UniProt P21709); experiment: Inhibition of EphA1 (unknown origin) at 0.1 uM
T2 sequence (whole entry): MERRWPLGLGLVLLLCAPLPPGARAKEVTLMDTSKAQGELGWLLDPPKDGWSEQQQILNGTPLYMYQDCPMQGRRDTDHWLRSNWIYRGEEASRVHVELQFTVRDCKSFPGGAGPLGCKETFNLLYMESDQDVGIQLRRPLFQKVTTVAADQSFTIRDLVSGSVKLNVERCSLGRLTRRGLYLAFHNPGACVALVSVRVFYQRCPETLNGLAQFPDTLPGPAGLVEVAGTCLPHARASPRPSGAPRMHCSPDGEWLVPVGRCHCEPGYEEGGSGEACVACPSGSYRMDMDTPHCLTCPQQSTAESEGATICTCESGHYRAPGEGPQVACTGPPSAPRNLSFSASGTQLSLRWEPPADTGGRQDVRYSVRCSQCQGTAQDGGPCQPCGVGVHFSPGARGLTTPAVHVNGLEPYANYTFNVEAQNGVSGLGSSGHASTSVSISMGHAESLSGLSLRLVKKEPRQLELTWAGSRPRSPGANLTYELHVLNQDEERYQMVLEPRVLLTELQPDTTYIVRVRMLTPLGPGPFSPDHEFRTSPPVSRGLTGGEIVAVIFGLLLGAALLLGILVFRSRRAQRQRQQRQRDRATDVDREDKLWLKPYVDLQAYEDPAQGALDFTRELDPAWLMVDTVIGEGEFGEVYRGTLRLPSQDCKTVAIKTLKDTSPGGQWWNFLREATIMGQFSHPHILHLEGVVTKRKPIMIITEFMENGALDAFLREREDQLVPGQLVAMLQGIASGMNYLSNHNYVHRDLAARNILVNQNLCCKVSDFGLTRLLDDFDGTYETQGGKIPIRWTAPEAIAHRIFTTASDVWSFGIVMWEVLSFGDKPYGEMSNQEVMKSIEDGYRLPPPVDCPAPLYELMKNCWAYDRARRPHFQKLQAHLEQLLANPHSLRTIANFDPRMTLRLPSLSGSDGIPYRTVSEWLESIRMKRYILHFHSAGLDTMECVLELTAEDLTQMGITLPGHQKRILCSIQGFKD
Method in brief: (§1)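 Kinase selectivity panel of 298 kinases, test compound at 0.1 μM, percent inhibition reported.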

[5] = molecular target: Tyrosine-protein kinase Lck (Homo sapiens) (UniProt P06239); experiment: Inhibition of LCK (unknown origin) at 0.1 uM; method in brief: as §1
[6] = molecular target: Proto-oncogene tyrosine-protein kinase Src (Homo sapiens) (UniProt P12931); experiment: Inhibition of Src (unknown origin) at 0.1 uM; method in brief: as §1
[7] = Plasma clearance in mouse at 1 mg/kg, iv and 5 mg/kg, po; type: ADME, organism-based
Method in brief: (§2)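 Single-compound PK. Intravenous dose 1 mg/kg given as a 60% PEG solution. Oral dose 5 mg/kg given as an aqueous suspension in 1% methylcellulose. Plasma clearance, steady-state volume of distribution, half-life and oral bioavailability were determined from these doses.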

[8] = Plasma clearance in dog at 1 mg/kg, iv and 5 mg/kg, po; type: ADME, organism-based, Canis lupus familiaris; method in brief: as §2
[9] = Volume of distribution at steady state in mouse at 1 mg/kg, iv and 5 mg/kg, po; type: ADME, organism-based; conditions: in vivo, read-out: Vdss; method in brief: as §2
[10] = Volume of distribution at steady state in rat at 1 mg/kg, iv and 5 mg/kg, po; type: ADME, organism-based; conditions: in vivo, read-out: Vdss; method in brief: as §2
[11] = Volume of distribution at steady state in dog at 1 mg/kg, iv and 5 mg/kg, po; type: ADME, organism-based, Canis lupus familiaris; conditions: in vivo, read-out: Vdss; method in brief: as §2
[12] = Half life in rat at 1 mg/kg, iv and 5 mg/kg, po; type: ADME, organism-based; conditions: in vivo; method in brief: as §2
[13] = Half life in dog at 1 mg/kg, iv and 5 mg/kg, po; type: ADME, organism-based, Canis lupus familiaris; conditions: in vivo; method in brief: as §2
[14] = Half life in cynomolgus monkey at 1 mg/kg, iv and 5 mg/kg, po; type: ADME, organism-based, Macaca fascicularis; conditions: in vivo; method in brief: as §2
[15] = Oral bioavailability in mouse at 5 mg/kg; type: ADME, organism-based; conditions: in vivo; method in brief: as §2
[16] = Oral bioavailability in rat at 5 mg/kg; type: ADME, organism-based; conditions: in vivo; method in brief: as §2
[17] = Oral bioavailability in dog at 5 mg/kg; type: ADME, organism-based, Canis lupus familiaris; conditions: in vivo; method in brief: as §2
[18] = Oral bioavailability in cynomolgus monkey at 5 mg/kg; type: ADME, organism-based, Macaca fascicularis; conditions: in vivo; method in brief: as §2
Mus musculus = experiment: Neuroprotective activity against C57Bl/6 mouse Parkinson's disease model assessed as reduction of MPTP-induced increase in phosphorylated c-Jun level in substantia nigra at 37.5 to 75 mg/kg, po administered 30 mins prior to MPTP challenge followed by 2nd dosing after 12 and 24 hrs measured 1 hr post last dose by ELISA relative to vehicle-treated control; type: functional, organism-based

Sequence of Proto-oncogene tyrosine-protein kinase Src (Homo sapiens) (P12931 2-536 limits assumed): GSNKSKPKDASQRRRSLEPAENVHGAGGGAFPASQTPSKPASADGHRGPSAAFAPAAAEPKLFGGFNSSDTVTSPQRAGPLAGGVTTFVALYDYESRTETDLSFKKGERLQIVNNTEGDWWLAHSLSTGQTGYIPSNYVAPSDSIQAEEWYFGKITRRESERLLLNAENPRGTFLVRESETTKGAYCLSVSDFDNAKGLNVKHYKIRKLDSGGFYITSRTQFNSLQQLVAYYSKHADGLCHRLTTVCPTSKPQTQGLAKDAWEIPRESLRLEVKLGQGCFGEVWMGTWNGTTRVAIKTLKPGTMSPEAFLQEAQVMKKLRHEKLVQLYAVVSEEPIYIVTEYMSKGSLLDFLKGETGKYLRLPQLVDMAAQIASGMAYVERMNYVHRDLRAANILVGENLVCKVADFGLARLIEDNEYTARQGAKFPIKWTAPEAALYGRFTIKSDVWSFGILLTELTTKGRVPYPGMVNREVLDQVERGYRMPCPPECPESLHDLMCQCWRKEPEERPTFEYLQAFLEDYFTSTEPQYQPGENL
Sequence of Tyrosine-protein kinase Lck (Homo sapiens) (P06239 2-509 limits assumed): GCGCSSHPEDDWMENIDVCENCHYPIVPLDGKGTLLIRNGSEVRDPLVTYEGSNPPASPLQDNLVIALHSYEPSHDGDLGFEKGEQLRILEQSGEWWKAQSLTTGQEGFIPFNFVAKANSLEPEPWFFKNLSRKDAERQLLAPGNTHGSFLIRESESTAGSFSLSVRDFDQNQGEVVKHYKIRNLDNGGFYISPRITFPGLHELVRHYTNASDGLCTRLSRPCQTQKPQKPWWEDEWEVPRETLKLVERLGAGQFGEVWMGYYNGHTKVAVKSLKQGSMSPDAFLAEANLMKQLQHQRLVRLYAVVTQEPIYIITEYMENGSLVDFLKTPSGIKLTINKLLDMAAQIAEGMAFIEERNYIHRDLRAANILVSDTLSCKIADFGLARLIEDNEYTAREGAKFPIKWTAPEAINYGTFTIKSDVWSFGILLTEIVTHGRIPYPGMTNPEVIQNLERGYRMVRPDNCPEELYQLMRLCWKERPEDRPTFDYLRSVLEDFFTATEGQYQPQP
Sequence of Mitogen-activated protein kinase kinase kinase 11 (Q16584 whole entry): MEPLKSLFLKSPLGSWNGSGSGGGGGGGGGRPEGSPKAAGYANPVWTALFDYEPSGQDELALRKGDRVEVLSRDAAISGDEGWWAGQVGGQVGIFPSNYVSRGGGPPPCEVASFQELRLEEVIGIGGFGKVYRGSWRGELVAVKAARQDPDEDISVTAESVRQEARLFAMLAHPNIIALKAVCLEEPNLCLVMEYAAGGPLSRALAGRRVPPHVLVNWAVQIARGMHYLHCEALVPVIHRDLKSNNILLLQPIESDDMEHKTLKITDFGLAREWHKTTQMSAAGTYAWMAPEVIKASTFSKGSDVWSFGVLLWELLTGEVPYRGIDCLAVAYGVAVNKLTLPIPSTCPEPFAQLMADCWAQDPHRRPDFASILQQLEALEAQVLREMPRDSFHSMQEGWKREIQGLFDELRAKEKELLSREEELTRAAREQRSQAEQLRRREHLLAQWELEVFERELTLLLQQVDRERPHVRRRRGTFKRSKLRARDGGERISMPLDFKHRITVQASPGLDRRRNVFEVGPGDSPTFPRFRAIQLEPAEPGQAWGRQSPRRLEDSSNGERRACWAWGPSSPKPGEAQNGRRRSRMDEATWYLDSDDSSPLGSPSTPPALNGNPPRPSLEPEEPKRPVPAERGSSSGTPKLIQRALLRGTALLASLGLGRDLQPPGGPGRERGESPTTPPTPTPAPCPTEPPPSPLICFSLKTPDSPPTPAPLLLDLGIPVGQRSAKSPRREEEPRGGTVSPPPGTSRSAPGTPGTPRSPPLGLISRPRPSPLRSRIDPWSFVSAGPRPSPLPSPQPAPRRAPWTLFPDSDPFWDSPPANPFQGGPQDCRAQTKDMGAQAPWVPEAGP
Sequence of Mitogen-activated protein kinase 10 (P53779 whole entry): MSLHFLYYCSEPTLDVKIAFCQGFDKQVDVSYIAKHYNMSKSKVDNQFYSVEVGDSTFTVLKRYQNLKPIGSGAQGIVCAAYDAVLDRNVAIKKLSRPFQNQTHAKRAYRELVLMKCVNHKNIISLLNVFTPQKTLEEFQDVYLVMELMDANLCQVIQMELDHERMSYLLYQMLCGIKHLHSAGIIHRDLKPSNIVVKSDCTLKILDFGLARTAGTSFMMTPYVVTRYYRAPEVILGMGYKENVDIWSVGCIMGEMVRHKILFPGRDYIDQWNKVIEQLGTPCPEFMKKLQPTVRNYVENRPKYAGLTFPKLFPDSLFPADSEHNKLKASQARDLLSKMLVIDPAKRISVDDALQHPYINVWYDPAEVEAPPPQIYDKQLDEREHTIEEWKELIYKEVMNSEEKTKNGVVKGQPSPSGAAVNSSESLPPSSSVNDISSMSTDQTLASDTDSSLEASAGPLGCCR

Question: For `N#Cc1ccnc(Nc2cc(C3CCN(C4COC4)CC3)cc(N3CCC(F)(F)C3)n2)c1`, which IC50 [1] is on record?
Answer: > 5 µM

Question: And the IC50 [2]?
Answer: 0.364 µM

Question: What about the IC50 [3] of the same compound?
Answer: 0.602 µM

Question: What about the inhibition [4] of the same compound?
Answer: > 80%

Question: And the inhibition [5]?
Answer: > 80%

Question: And the inhibition [6]?
Answer: > 80%

Question: And the clearance [7]?
Answer: 3.36 L/h/kg

Question: What about the clearance [8] of the same compound?
Answer: 2.46 L/h/kg

Question: And the Vd [9]?
Answer: 2.5 L/kg

Question: What about the Vd [10] of the same compound?
Answer: 3.7 L/kg

Question: What about the Vd [11] of the same compound?
Answer: 6.5 L/kg

Question: And the half-life [12]?
Answer: 1.8 h

Question: What about the half-life [13] of the same compound?
Answer: 4 h

Question: And the half-life [14]?
Answer: 2.4 h

Question: And the bioavailability [15]?
Answer: 45%

Question: And the bioavailability [16]?
Answer: 63%

Question: And the bioavailability [17]?
Answer: 32%

Question: What about the bioavailability [18] of the same compound?
Answer: 19%

Question: And the Activity (Mus musculus)?
Answer: Active
